Data on 10 compounds can be found in ChEMBL document CHEMBL3352345, “Design, synthesis and biological evaluation of novel thieno[3,2-d]pyrimidine derivatives containing diaryl urea moiety as potent antitumor agents” (Eur J Med Chem, 2014).

What is called IC50 is the concentration at which inhibition is half-maximal. Read a low IC50 as greater potency in that assay.

Experiment [1] has as its system HT-29. Description: Cytotoxicity against human HT-29 cells after 72 hrs by MTT assay. Format: functional, cell-based. The following applies: HT-29, 72 h. A digest of the protocol:
(§1)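 Cells suspended in MEM medium, plated and incubated 24 h at 37 °C in 5% CO₂, then exposed to compounds at indicated final concentrations for 72 h. IC₅₀ from averages of three determinations, relative to DMSO vehicle control.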

The subject of the next experiment is MDA-MB-231. Description: Cytotoxicity against human MDA-MB-231 cells after 72 hrs by MTT assay. The class given is functional, cell-based. The following applies: MDA-MB-231, 72 h. In a few lines: as §1
A general note: Tetrazolium dyes change colour on reduction, which living cells bring about.

Experiment [2] is described as follows: Cytotoxicity against human H460 cells after 72 hrs by MTT assay. To be noted: NCI-H460, 72 h. Format: functional, cell-based. A digest of the protocol: as §1
Experiment [3] is described as follows: Cytotoxicity against human MKN45 cells after 72 hrs by MTT assay. The class given is functional, cell-based. The following applies: MKN-45, 72 h. In a few lines: as §1
For experiment [4], the system named is HT-29. Nature of the experiment: Induction of apoptosis in human HT-29 cells assessed as increase in PARP cleavage pre-treated for 48 hrs by Western blot method. The class given is functional, cell-based. A digest of the protocol:
(§2)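 HT-29 cells (about 1 × 10⁷) treated 48 h with vehicle or 1 or 5 µM compound; lysates prepared with lysis buffer plus protease inhibitor cocktail and sonicated. Equal total protein run on 10% SDS-PAGE, transferred to PVDF, probed with primary and HRP secondary antibodies. Cleaved PARP to β-actin ratio expressed relative to control.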
(In general: A western blot detects proteins with antibodies after separation by electrophoresis.)

For experiment [5], the target named is Serine/threonine-protein kinase mTOR (Homo sapiens, UniProt P42345). Nature of the experiment: Inhibition of mTOR (unknown origin) using poly (Glu, Tyr) 4:1 substrate incubated for 30 mins by HTRF assay. In a few lines:
(§3)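 Compounds in 1% DMSO, blank DMSO as negative control. Reaction started with purified tyrosine kinase, 30 min at 25 °C, stopped with Streptavidin-XL665 and Tk antibody cryptate; read at […] and 615 nm.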

Experiment [6] has as its target Vascular endothelial growth factor receptor 2 (Homo sapiens, UniProt P35968). Description: Inhibition of KDR (unknown origin) using poly (Glu, Tyr) 4:1 substrate incubated for 30 mins by HTRF assay.
Experiment [7] has as its target Serine/threonine-protein kinase B-raf (Homo sapiens, UniProt P15056). Description: Inhibition of B-Raf (unknown origin) using poly (Glu, Tyr) 4:1 substrate incubated for 30 mins by HTRF assay.
In experiment [8] the target is Mast/stem cell growth factor receptor Kit (Homo sapiens, UniProt P10721). Nature of the experiment: Inhibition of KIT (unknown origin) using poly (Glu, Tyr) 4:1 substrate incubated for 30 mins by HTRF assay. A digest of the protocol:
as §3
For orientation: In TR-FRET formats the signal depends on donor and acceptor labels being close together.

The target of experiment [9] is Platelet-derived growth factor receptor beta (Homo sapiens, UniProt P09619). Description: Inhibition of PDGFRbeta (unknown origin) using poly (Glu, Tyr) 4:1 substrate incubated for 30 mins by HTRF assay. A digest of the protocol:
as §3

In experiment [10] the target is Epidermal growth factor receptor (Homo sapiens, UniProt P00533). Description: Inhibition of EGFR (unknown origin) using poly (Glu, Tyr) 4:1 substrate incubated for 30 mins by HTRF assay.
Epidermal growth factor receptor, sequence (P00533 whole entry): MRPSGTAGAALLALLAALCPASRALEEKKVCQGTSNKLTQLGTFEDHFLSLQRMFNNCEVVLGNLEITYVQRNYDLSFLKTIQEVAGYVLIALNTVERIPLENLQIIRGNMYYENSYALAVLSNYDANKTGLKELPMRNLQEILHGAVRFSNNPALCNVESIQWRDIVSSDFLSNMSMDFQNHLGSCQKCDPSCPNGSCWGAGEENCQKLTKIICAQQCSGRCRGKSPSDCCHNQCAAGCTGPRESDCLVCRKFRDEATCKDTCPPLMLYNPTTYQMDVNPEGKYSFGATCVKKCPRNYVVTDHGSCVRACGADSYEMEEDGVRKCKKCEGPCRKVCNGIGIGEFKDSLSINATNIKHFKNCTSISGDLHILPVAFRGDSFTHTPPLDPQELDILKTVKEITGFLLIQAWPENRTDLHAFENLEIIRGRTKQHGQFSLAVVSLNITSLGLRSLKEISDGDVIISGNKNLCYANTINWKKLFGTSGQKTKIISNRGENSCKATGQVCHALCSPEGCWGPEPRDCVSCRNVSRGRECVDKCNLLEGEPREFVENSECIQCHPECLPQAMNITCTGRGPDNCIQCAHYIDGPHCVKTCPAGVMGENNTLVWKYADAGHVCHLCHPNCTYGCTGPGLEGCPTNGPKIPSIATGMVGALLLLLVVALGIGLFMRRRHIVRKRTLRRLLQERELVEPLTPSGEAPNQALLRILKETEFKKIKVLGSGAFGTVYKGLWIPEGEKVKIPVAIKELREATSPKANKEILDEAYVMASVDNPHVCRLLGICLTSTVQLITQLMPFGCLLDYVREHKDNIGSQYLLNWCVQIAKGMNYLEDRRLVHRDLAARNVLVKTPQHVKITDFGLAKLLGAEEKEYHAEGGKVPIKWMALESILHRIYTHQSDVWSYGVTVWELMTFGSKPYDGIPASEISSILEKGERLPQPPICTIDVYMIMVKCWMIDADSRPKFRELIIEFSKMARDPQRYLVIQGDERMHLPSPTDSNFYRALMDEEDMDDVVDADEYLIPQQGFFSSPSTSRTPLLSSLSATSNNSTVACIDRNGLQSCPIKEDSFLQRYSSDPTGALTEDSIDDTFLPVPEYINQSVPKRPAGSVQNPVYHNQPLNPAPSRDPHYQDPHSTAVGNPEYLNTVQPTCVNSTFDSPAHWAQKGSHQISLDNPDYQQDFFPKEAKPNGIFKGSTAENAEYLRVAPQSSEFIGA
For experiment [11], the target named is T1, Receptor-type tyrosine-protein kinase FLT3 (Homo sapiens, UniProt P36888).
T1 sequence (P36888 whole entry): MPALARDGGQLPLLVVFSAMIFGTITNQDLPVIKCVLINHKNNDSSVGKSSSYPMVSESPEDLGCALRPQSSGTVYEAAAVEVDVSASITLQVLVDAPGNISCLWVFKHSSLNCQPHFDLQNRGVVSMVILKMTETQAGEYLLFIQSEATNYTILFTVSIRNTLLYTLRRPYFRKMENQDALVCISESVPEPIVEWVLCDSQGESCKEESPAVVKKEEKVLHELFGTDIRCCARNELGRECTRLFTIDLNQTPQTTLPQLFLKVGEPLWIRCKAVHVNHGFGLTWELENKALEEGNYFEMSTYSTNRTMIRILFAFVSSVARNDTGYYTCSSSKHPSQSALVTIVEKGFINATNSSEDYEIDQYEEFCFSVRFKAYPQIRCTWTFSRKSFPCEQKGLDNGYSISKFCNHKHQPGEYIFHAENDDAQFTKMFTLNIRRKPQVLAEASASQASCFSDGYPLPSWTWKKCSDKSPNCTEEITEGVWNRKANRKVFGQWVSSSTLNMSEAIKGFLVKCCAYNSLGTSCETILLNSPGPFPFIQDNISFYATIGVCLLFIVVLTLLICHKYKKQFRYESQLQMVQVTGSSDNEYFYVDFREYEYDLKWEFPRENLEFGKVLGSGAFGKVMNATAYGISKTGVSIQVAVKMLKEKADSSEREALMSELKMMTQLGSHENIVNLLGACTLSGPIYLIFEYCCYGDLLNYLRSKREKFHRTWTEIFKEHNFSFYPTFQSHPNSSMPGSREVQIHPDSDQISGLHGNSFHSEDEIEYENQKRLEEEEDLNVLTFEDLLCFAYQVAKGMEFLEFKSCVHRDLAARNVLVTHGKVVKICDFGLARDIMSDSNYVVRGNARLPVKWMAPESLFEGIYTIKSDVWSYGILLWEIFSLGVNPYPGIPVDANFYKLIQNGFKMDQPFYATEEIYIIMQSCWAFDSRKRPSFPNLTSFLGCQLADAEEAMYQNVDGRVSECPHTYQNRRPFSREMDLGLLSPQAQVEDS
Description: Inhibition of FLT3 (unknown origin) using poly (Glu, Tyr) 4:1 substrate incubated for 30 mins by HTRF assay. In a few lines: as §3

For experiment [12], the system named is HT-29. Nature of the experiment: Induction of apoptosis in human HT-29 cells assessed as increase in PARP cleavage at 5 uM pre-treated for 48 hrs by Western blot method relative to beta-actin expression. The class given is functional. A digest of the protocol: as §2
The target in experiment [13] is Vascular endothelial growth factor receptor (Homo sapiens, UniProt P17948+P35916+P35968). Nature of the experiment: Inhibition of VEGFR (unknown origin) using poly (Glu, Tyr) 4:1 substrate incubated for 30 mins by HTRF assay. Format: protein assay.
The target in experiment [14] is RAF proto-oncogene serine/threonine-protein kinase (Homo sapiens, UniProt P04049). Description: Inhibition of C-Raf (unknown origin) using poly (Glu, Tyr) 4:1 substrate incubated for 30 mins by HTRF assay. A digest of the protocol: as §3
RAF proto-oncogene serine/threonine-protein kinase, sequence (P04049 whole entry): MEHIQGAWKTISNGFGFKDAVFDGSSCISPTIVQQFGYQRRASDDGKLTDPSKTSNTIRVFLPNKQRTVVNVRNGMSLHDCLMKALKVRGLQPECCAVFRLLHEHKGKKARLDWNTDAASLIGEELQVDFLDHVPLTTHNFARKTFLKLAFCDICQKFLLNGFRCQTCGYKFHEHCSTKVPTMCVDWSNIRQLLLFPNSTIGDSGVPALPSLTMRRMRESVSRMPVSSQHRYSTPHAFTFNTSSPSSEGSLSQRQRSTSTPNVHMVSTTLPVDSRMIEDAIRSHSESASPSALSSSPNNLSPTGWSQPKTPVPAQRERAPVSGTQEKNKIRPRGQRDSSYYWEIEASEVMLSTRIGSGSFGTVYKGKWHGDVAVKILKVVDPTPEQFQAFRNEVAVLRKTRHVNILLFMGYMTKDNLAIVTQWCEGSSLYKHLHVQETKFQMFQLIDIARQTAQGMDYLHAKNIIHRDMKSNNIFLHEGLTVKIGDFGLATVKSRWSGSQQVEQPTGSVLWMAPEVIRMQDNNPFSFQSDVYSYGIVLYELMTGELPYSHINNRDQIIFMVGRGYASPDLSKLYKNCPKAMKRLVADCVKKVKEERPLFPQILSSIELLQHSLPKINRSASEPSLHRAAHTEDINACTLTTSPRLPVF
Experiment [15] relates to HT-29. Description: Induction of apoptosis in human HT-29 cells assessed as increase in PARP cleavage at 1 uM pre-treated for 48 hrs by Western blot method relative to beta-actin expression. The class given is functional. In a few lines:
as §2

In experiment [16] the target is Phosphatidylinositol 4,5-bisphosphate 3-kinase catalytic subunit alpha isoform (Homo sapiens, UniProt P42336). Nature of the experiment: Inhibition of PI3Kalpha (unknown origin) using poly (Glu, Tyr) 4:1 substrate incubated for 30 mins by HTRF assay.

Each structure is given as a SMILES string.

Mast/stem cell growth factor receptor Kit, sequence (P10721 whole entry): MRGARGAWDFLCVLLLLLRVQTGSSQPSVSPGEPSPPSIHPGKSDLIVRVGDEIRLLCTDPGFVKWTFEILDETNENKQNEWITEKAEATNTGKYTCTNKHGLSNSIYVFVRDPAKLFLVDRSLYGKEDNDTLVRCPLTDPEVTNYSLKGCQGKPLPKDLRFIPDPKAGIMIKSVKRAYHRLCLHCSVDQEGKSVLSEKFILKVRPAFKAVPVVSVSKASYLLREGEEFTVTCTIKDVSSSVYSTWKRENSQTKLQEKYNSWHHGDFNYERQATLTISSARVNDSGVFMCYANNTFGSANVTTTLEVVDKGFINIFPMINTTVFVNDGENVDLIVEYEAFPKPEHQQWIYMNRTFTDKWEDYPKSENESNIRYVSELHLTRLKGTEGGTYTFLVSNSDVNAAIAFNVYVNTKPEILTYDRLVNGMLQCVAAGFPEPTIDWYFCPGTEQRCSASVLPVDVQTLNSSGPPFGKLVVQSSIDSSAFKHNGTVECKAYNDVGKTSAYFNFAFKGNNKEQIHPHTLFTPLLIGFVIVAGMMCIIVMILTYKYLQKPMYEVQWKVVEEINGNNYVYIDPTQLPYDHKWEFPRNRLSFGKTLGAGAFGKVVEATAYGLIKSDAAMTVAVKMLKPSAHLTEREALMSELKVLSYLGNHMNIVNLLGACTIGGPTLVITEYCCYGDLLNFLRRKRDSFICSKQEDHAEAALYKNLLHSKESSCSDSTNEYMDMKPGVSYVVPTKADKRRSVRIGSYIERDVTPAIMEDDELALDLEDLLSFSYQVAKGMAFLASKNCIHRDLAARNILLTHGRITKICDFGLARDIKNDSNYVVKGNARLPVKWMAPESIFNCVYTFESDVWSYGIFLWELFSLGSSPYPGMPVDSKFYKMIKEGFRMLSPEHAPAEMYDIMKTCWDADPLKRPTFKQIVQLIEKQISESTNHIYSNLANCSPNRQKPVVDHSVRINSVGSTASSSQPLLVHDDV
Platelet-derived growth factor receptor beta, sequence (P09619 whole entry): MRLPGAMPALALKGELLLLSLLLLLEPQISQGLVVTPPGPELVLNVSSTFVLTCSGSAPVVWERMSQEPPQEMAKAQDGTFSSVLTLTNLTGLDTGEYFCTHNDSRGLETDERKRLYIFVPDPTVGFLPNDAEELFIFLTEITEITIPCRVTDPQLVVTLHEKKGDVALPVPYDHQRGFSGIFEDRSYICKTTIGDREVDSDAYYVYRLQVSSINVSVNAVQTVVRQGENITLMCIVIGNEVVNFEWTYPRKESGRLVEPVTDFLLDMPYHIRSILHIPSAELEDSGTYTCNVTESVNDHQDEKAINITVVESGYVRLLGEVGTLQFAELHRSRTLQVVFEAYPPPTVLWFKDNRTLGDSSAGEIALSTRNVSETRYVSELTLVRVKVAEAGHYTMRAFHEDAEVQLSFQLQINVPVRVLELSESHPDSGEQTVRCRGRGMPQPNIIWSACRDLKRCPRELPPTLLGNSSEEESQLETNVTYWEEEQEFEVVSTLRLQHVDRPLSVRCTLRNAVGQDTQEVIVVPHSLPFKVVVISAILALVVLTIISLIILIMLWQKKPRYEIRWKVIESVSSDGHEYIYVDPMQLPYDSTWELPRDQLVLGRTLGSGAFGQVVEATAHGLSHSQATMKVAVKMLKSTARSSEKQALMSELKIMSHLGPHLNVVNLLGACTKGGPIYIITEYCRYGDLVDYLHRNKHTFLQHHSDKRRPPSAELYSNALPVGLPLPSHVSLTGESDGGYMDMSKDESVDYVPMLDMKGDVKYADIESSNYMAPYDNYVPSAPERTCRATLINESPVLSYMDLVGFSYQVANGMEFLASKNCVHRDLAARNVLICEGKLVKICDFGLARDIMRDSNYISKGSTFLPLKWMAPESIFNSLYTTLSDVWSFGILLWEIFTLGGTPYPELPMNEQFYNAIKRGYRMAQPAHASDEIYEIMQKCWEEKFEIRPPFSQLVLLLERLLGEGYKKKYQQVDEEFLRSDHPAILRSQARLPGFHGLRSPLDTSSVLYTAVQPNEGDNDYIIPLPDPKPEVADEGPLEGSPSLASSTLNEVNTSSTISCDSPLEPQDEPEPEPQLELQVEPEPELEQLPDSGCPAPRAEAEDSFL
Serine/threonine-protein kinase B-raf, sequence (P15056 whole entry): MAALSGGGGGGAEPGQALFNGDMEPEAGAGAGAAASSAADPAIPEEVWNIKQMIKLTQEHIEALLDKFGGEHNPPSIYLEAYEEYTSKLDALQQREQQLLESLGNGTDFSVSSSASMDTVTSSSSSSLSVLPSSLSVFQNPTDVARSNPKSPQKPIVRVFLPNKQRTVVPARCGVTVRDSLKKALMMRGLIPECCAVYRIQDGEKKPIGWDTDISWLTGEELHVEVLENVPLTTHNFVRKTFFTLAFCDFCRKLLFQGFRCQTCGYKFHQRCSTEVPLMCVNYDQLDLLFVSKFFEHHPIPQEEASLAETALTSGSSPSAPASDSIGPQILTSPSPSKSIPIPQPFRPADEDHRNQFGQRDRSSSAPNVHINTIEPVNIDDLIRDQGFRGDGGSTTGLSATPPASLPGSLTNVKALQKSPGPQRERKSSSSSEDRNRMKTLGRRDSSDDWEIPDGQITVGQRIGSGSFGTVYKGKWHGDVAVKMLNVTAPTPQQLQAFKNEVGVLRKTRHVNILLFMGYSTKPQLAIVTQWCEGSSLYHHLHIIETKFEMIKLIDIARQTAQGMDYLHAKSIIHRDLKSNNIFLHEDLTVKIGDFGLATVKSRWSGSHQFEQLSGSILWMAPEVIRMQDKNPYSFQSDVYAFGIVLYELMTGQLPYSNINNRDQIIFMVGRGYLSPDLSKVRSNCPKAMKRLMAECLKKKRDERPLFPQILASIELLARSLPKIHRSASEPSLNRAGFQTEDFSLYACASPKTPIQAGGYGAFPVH

As for `CN(C)CCNc1nc(-c2ccc(NC(=O)Nc3ccc(Cl)cc3Cl)cc2)nc2ccsc12`, the IC50 was 1320 nM in the experiment on HT-29 [1], 2450 nM with MDA-MB-231, 1650 nM in experiment [2] and 2360 nM in experiment [3].

Regarding `CCN(CC)CCCNc1nc(-c2ccc(NC(=O)Nc3ccc(Cl)cc3)cc2)nc2ccsc12`, the IC50 with HT-29 [1] is 58 nM; in [5] it was more than 10000 nM; in experiment [6], more than 10000 nM; with MDA-MB-231, 230 nM; in [2], 81 nM; in experiment [7], more than 10000 nM. Besides, the IC50 in experiment [8] was 6100 nM; in experiment [9], 5800 nM; in [10], more than 10000 nM; in experiment [11], 1000 nM; in experiment [13], more than 10000 nM; in experiment [14], more than 10000 nM. The IC50 in [3] amounted to 180 nM; in experiment [16], 130 nM. For the same compound, the Activity result with HT-29 [4] is “Dose-dependent effect”. The “fold change (FC)” value with HT-29 [12] was 3.5; in the experiment with HT-29 [15] it was 2.5.

As for `CCN(CC)CCCNc1nc(-c2ccc(NC(=O)Nc3ccc(C)cc3)cc2)nc2c(Cl)c(Cl)sc12`, the IC50 with HT-29 [1] was determined as 890 nM; with MDA-MB-231, 3040 nM; in experiment [2], 1240 nM; in [3] it was 3320 nM.

As to `CCN(CC)CCNc1nc(-c2ccc(NC(=O)Nc3ccccc3Cl)cc2)nc2ccsc12`, the IC50 in the experiment on HT-29 [1] turned out to be 620 nM; with MDA-MB-231, 680 nM; in [2], 320 nM; in [3], 750 nM.

Take `Cc1ccc(NC(=O)Nc2ccc(-c3nc(NCCCN(C)C)c4sc(Cl)c(Cl)c4n3)cc2)cc1`: the IC50 was determined as 1320 nM with HT-29 [1], 4980 nM with MDA-MB-231, 1110 nM in experiment [2] and 3700 nM in experiment [3].

For `CN(C)CCCNc1nc(-c2ccc(NC(=O)Nc3ccc(Cl)cc3Cl)cc2)nc2c(Cl)c(Cl)sc12`, the half-inhibitory concentration (IC50) stood at 1320 nM in the experiment on HT-29 [1], 3490 nM in the experiment with MDA-MB-231, 980 nM in [2] and 2560 nM in [3].

Consider `CCN(CC)CCNc1nc(-c2ccc(NC(=O)Nc3ccc(F)cc3)cc2)nc2c(Cl)c(Cl)sc12`, for which the IC50 in the experiment with HT-29 [1] worked out at 650 nM; in the experiment on MDA-MB-231, 1130 nM; in experiment [2], 500 nM; in experiment [3], 1370 nM.

Regarding `CCN(CC)CCCNc1nc(-c2ccc(NC(=O)Nc3ccc(C)cc3)cc2)nc2ccsc12`, the IC50 in the experiment with HT-29 [1] came out at 1620 nM; in the experiment on MDA-MB-231, 1980 nM; in experiment [2] it was 1240 nM; in [3] it was 1760 nM.

Turning to `CN(C)CCCNc1nc(-c2ccc(NC(=O)Nc3ccc(Cl)cc3)cc2)nc2c(Cl)c(Cl)sc12`, the IC50 in the experiment on HT-29 [1] stood at 330 nM; in the experiment on MDA-MB-231, 1160 nM; in experiment [2] it was 230 nM; in experiment [3] it was 1530 nM.

With `CN(C)CCCNc1nc(-c2ccc(NC(=O)Nc3ccc(Cl)cc3Cl)cc2)nc2ccsc12`, the IC50 in the experiment on HT-29 [1] came to 1860 nM; in the experiment with MDA-MB-231 it was 1860 nM; in experiment [2], 1020 nM; in experiment [3] it was 2270 nM.
